Calls of active or inactive are those of the source. The rule behind the calls is not given here.
Key:
[1] = In vivo inhibition of PAT1 in intestinal closed-loop CD-1 mouse model assessed as reduction in loop weight/length ratio in ileum measured for 30 mins; type: functional; conditions: 0.5 h
Method in brief: (§1)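 Mice (wild-type CD1 or homozygous F508del CF, 10-16 wk, both sexes) fasted 24 h with free access to 5% dextrose water. Under isoflurane at 36-38 °C, 2-3 ileal loops (2-3 cm) were tied off and injected with 100 µL PBS pH 7.4 containing 30 µM inhibitor, 10 µM tenapanor or 0.1% DMSO vehicle. Loops removed at 0 or 30 min in separate mice; length and weight measured for fluid absorption. One-way ANOVA with Newman-Keuls.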

[2] = In vivo inhibition of PAT1 in intestinal closed-loop CD-1 mouse model harboring CFTR delF508/delF508 mutant assessed as reduction in loop fluid volume in ileum measured for 30 mins; type: functional; conditions: 0.5 h; method in brief: as §1
[3] = molecular target: T1, Anoctamin-1 (Homo sapiens) (UniProt Q5XXA6); test: Inhibition of TMEM16A (unknown origin)
T1 sequence (whole entry): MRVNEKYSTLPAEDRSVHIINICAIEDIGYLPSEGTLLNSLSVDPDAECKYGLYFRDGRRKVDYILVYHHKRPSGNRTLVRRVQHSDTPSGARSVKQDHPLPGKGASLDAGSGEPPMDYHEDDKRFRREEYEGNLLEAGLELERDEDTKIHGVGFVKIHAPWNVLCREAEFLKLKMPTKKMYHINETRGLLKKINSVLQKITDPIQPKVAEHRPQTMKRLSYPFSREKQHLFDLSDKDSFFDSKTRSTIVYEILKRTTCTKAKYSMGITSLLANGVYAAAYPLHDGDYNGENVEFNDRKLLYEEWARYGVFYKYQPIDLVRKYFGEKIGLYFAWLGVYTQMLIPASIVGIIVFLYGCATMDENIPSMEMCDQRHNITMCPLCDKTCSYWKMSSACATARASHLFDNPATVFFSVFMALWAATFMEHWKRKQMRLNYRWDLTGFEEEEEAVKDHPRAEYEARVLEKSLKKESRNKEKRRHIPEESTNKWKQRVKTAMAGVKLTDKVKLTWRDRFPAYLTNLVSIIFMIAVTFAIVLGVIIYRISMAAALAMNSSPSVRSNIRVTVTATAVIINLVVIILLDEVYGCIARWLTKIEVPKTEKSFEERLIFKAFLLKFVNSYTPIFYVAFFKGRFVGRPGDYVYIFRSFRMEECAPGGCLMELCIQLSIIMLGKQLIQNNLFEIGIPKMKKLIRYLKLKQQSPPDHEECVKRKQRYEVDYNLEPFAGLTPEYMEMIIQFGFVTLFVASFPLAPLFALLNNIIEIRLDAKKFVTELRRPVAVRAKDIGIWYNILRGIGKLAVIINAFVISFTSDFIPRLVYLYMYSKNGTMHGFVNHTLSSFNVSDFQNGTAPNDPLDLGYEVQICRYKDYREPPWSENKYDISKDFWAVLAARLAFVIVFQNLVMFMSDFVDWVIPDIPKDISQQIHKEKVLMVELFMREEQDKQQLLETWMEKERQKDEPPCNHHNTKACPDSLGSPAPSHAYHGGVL

[4] = Cytotoxicity against rat FRT cells assessed as reduction in cell viability at 10 uM incubated for 24 hrs by alamar blue staining based analysis; type: toxicity
Method in brief: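 FRT cells seeded 20,000/well and grown 24 h, then exposed to compound at 10 μM for 24 h. Vehicle control 0.1% DMSO, positive control 20% DMSO. Viability read by Alamar Blue.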

inhibition [3]: inactive
Compound: CCOC(=O)c1nc(N(C)Cc2ccccc2)c2c(C)noc2n1
inhibition (INH) [1]: >90% | inhibition (INH) [2]: >90% | Activity [4]: Non-Toxic
